MBD2 DNA inh = inhibitors of human MBD2 binding to methylated oligonucleotide; inhibition, % at 4.4 µM; actives 0.31% (n = 370,000); TR-FRET; in the data active means inhibition above about 13%
UHRF1 MBD2 ctr = blocks human UHRF1 binding to methylated DNA; Q96T88; UHRF1 binding to methylated oligo, TR-FRET; inhibition, % at 4.4 µM; actives 0.75% (n = 370,000); AID 687016; in the data active means inhibition above about 21%;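 further: UHRF1 SRA domain binding a hemimethylated CpG hairpin DNA probe; 0% = median of test compound wells and 100% = reference inhibitor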
LEDGF integ inh = blocks HIV-1 LEDGF/p75-dependent DNA integration. TR-FRET IN-LEDGF/p75 DNA integration, Eu/Cy5. inhibition, % at 3.7 µM. actives 0.64% (n = 370,000). AID 743269;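 active means inhibition above the screen-wide mean plus 3 SD, cut at about 13% in these data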;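 further: signal is the Cy5 over europium emission ratio at 671 and 618 nm; 0% = plate median of compound wells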
TDP2 absorb = TDP2 (human) inhibition, absorbance primary screen. O95551. actives 0.34% (n = 370,000). inhibition, % at 12.8 µM. recombinant TDP2, T5PNP hydrolysis, p-nitrophenol absorbance 415 nm;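 active means inhibition above the mean of all tested compounds plus 3 SD, set per campaign, cut at about 25% in these data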;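 further: 0% = DMSO with enzyme and 100% = buffer with substrate but no TDP2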
Target sequence (O95551 whole entry, looked up): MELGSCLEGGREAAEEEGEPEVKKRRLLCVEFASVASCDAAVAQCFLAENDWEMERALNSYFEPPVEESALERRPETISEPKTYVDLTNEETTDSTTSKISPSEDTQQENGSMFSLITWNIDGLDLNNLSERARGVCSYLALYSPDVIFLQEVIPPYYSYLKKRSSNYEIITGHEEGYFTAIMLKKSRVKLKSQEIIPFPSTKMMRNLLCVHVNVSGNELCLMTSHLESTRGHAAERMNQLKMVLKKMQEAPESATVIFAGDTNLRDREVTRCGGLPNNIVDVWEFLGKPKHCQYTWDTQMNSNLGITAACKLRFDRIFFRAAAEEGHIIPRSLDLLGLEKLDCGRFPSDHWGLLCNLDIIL
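Incubation: 2 h at 37 °C; Test system: recombinant human TDP2; Quantity: enzyme 120 nM; Read-out basis: percent inhibition; Medium: 50 mM Tris-HCl pH 7.5 with Mg2+, KCl, DTT, BSA; Repeats: single replicate; Compound: 12.8 µM single point, 1% DMSO; Signal: epi absorbance; Reagent: 5 mM T5PNP chromogenic substrate; Benchmarks: no-enzyme high, DMSO-plus-enzyme low.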
IN multimer act = activates HIV-1 integrase multimerization in LEDGF counter-screen; activation, % at 7.7 µM; TR-FRET HIV-1 integrase multimerization, biochemical; shares compounds with LEDGF integ inh; AID 1053131; actives 17% (n = 2,000); in the data active means activation above about 8.9%
TR-FRET interf = TR-FRET optical interference, LEDGF/p75 integration counter-screen; shares compounds with LEDGF integ inh; TR-FRET optical interference counterscreen, HIV-1 IN multimerization; inhibition, % at 7.7 µM; 2,000 tested, under 10 active; AID 1053135;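 active means inhibition above the mean over all tested compounds plus 3 SD, which no compound reached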;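 further: 0% = integrase with antibodies and DMSO and 100% = antibodies without integrase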
LEDGF integ conf = confirmation of HIV-1 LEDGF/p75-dependent integration inhibitors | shares compounds with LEDGF integ inh | TR-FRET LEDGF/p75-dependent HIV-1 integration, biochemical | inhibition, % at 3.7 µM | actives 36% (n = 2,000) | AID 1053136; in the data active means inhibition above about 14%
Starred values were filed as active, the others as inactive; · = not tested or not shown. Shown are actives, neighbours in structure and some others; about 1.6% of the full set was active somewhere.

SMILES	MBD2 DNA inh	UHRF1 MBD2 ctr	LEDGF integ inh	TDP2 absorb	IN multimer act	TR-FRET interf	LEDGF integ conf
OCCOCCOc1ccc(-c2nn[nH]n2)cc1	-0.9	23.6*	17.1*	-11.8	-1.0	3.6	-8.1
COc1ccc(NC(=O)CCCn2cnc3ccccc3c2=O)c(OC)c1	1.4	2.0	16.2*	-14.5	-0.6	2.2	-12.8
Cn1c(SCC(=O)NC(=O)NCc2ccco2)nnc1-c1ccccc1	4.7	22.2*	21.5*	-15.8	7.7	-38.7	7.6
COc1ccc(Cn2cc(CN3[C@H](CC(C)C)COc4cc(Br)ccc4S3(=O)=O)nn2)cc1	-4.7	1.8	5.0	-9.9	·	·	·
CC1NC(=O)NC1CCCCCC(=O)Nc1ccc(F)cc1 (configuration not stated)	4.1	-3.8	83.5*	4.5	-2.3	11.8	92.6*
S=c1[nH]nc(-c2ccco2)n1/N=C/C=C/c1ccco1	10.8	25.9*	21.1*	-1.9	15.9*	-80.1	74.0*
COc1cc(/C=C2\C(=O)ON=C2c2ccc(Cl)cc2)ccc1O	3.2	9.2	-1.2	10.2	·	·	·
COC(=O)C1=C(C)N(Cc2ccc(C(F)(F)F)cc2)C(=NCc2ccc(OC)cc2)NC1c1ccccc1C(F)(F)F (configuration not stated)	1.3	4.3	2.6	-17.3	·	·	·
O=C1C=C(N2CCOCC2)c2cccc3cccc1c23	-12.7	-13.3	0.0	-0.1	·	·	·
COc1ccc(-c2c(Cc3ccccc3)nc(NC(=O)c3ccccc3F)n2C)cc1	4.7	-1.4	19.6*	2.3	1.9	-9.8	16.6*
O=C(O)c1ccc(-n2nnc3ccccc32)c([N+](=O)[O-])c1	1.2	-4.1	1.8	1.2	·	·	·
CC(=O)Nc1ccc(S(=O)(=O)Nc2nc3ccccc3nc2Nc2ccc(C(=O)O)c(O)c2)cc1	2.3	26.0*	26.1*	4.4	23.2*	-117.0	28.8*
O=C(N/N=C/C=C/c1ccco1)c1cccnc1	2.9	19.0	26.6*	-9.9	2.6	-13.3	34.4*
O=C(Nc1ccc(OC(F)(F)F)cc1)Nc1nc2ncccn2c1-c1ccc(C(F)(F)F)cc1	4.3	-2.7	4.6	-2.5	·	·	·
C[C@H](O)[C@@H]1CN2CCc3ccc(-c4ccc5c(c4)OCO5)cc3[C@@H]2C[C@@H]1N(C)C(=O)c1ccco1	-2.0	-3.2	-1.6	2.9	·	·	·
CC1(c2nnnn2Cc2ccccc2)CCCCC(=O)N1Cc1cccs1 (configuration not stated)	3.9	3.6	0.2	4.2	·	·	·
O=C1Nc2ccc(S(=O)(=O)N3CCCC3)c3cccc1c23	-12.3	-4.1	2.8	-12.3	·	·	·
Oc1ccc(/C=N/N=C(c2ccccc2)c2ccccc2)c(O)c1O	-5.2	-1.0	40.6*	-3.9	21.3*	-75.8	84.0*
NC(=O)/C(=C\c1ccc([N+](=O)[O-])o1)c1ccco1	-6.1	3.5	22.1*	-13.8	5.7	-28.9	27.9*
O=C(Cn1cncn1)N/N=C/c1ccc(Cl)cc1	1.9	1.4	-2.8	6.9	·	·	·
O=C1/C(=C\c2ccco2)SC(=S)N1c1ccccc1	4.8	14.3	21.3*	12.5	3.4	-17.0	21.2*
Cc1ccc(S(=O)(=O)NCC2CCCO2)cc1 (configuration not stated)	2.3	1.9	2.3	-15.2	·	·	·
COc1ccc(/C=C2/C(=O)N(c3ccccc3)N=C2C)cc1OC	8.5	13.7	26.7*	76.8*	1.6	-8.1	-5.7
Cc1nn(Cc2ccc(Cl)cc2Cl)c(C)c1NC(=O)c1ccc(COc2cc(Cl)ccc2Cl)o1	-1.8	0.6	23.8*	-12.2	0.0	-0.2	-7.0
Cc1n[nH]c(C)c1S(=O)(=O)NCCc1ccccc1	-4.5	1.2	-0.4	4.0	·	·	·
SMILES	MBD2 DNA inh	UHRF1 MBD2 ctr	LEDGF integ inh	TDP2 absorb	IN multimer act	TR-FRET interf	LEDGF integ conf
CC(C)CC1Nc2ncnc(N3CCOCC3)c2N(Cc2ccccc2)C1=O (configuration not stated)	0.6	0.4	2.2	-2.4	·	·	·
O=C(/C(=N/N=C/c1ccc(O)c(O)c1O)c1ccccc1)c1ccccc1	-0.1	-3.0	14.0*	-11.2	2.5	-12.6	28.2*
Cc1ccccc1NC(=O)C1c2cccc[n+]2CC(=O)N1Cc1ccc2c(c1)OCO2 (configuration not stated)	-7.3	-2.5	2.1	5.2	·	·	·
COC(=O)/C(=C/Nc1ccc(O)cc1)[N+](=O)[O-]	-7.7	2.0	24.8*	7.5	4.6	-16.4	-1.2
Cc1ccc(C(=O)Cn2nnc(-c3ccccc3-n3cnnn3)n2)cc1	0.7	5.8	-1.4	-9.1	·	·	·
Cc1nnc(NC(=O)CSc2nnc(-c3ccccc3)n2C)s1	0.5	1.9	18.0*	-1.1	-0.5	2.7	-3.0
Nc1ccc(C(=O)N(CCO)CCO)cc1	-0.1	-0.7	0.1	-6.6	·	·	·
O=Cc1ccc(-n2cccn2)cc1	2.6	-1.4	0.6	8.5	·	·	·
Cc1ccc(O)c(CNc2cccc3cccnc23)c1	-3.6	-3.5	8.0	5.7	·	·	·
COc1ccc(-c2csc3nc(C(C)(C)C)oc(=O)c23)cc1OC	-2.9	4.4	16.5*	1.0	7.4	-27.2	7.8
COc1ccc2c(c1)Cc1sc(NC(=O)c3cccnc3)nc1-2	-1.9	-5.9	-4.7	-8.3	·	·	·
COC(=O)Cc1c(C)nc2nc(Cc3ccccc3)[nH]n2c1=O	-2.6	-2.4	14.1*	3.7	0.7	-3.4	3.3
Cc1cccc(NC(=O)c2ccccc2SCc2ccc(F)cc2)n1	-2.0	-3.9	53.1*	9.5	0.8	-4.3	-7.0
CCCCCC/C(C)=C1/SC(=S)NC1=O	2.8	17.3	-0.5	12.6	·	·	·
O=C(N/N=C/C=C\c1ccco1)c1cccnc1	-3.9	-1.5	6.2	-4.2	·	·	·
Cc1ccc2nsnc2c1NC(=O)c1sc2ccccc2c1Cl	2.8	2.0	24.5*	-0.8	3.6	-12.9	1.1
CCN(c1ccccc1)S(=O)(=O)c1cc(OC)ccc1OC	-3.1	-1.2	52.2*	-2.9	-2.7	9.6	-8.3
Cc1nnc(-c2ccc(Oc3ccc(Br)cc3)c([N+](=O)[O-])c2)o1	4.6	0.3	16.4*	-3.0	-0.3	1.7	-7.2
